Compound activity (PubChem BioAssay)
MrgX1 ag – human MrgX1 receptor agonism, primary screen | B-score at 10 µM | Q96LB2 | AID 588627 | actives 0.44% (n = 310,000) | MrgX1-HEK293 cells, Fluo-4 calcium fluorescence, agonist mode; active compounds read high;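 active means calcium response B-score plate-corrected fluorescence ratio at least 3 library SD, with starting fluorescence B-score inside 5 SD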
Target sequence (Q96LB2 whole entry, looked up): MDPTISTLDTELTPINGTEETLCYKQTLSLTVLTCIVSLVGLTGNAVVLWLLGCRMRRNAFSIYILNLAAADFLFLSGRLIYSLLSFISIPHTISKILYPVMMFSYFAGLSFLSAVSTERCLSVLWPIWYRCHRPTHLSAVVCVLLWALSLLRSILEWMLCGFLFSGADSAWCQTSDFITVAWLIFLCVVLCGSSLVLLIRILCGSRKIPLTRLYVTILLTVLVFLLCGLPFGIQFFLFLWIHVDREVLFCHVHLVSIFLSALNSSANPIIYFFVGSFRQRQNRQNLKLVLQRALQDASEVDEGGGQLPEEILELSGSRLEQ
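Material – MrgX1-expressing HEK293 cells · Input – 15,000 cells seeded per well · Dosing – compound as first of three additions · Times – overnight seeding, then 1 h dark dye loading · Measured by – kinetic Fluo-4 NW fluorescence of intracellular calcium · Read-out – B-scored fluorescence response ratio · Benchmarks – positive and negative control wells on each plate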
RGS4 pot – potentiators or activators of RGS4; HEK293 M3R/inducible RGS4, carbachol calcium flux Fluo4; active compounds read low; B-score at 10 µM; actives 0.92% (n = 310,000); AID 463111;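 active means B-score of the integrated calcium signal more than 4 SD below the library mean, with starting fluorescence not abnormally high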;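 further: negative B-score means reduced calcium response which marks RGS4 activation or potentiation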
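Assay system: Inducible-RGS4 HEK293 cells carrying M3 receptor | Schedule: Compound preincubation 20 min at room temperature before agonist | Signal: Kinetic calcium fluorescence imaging with Fluo4-AM dye, 2 µM | Read-out basis: B score from integrated fluorescence ratio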
MrgX1 antag – antagonists of human MrgX1 receptor; Q96LB2; MRGX1-HEK293 calcium flux, Fluo-4, BAM8-22 antagonism; active compounds read low; AID 588676; actives 1.3% (n = 310,000); B-score at 10 µM;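 active means calcium-response B-score plate-corrected more than 3 library SD below zero, starting fluorescence within 5 deviations, no agonist response on first addition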;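 further: peak minus trough fluorescence over baseline after final BAM8-22 challenge near maximal dose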
MrgX1 allo act – allosterically activates human MrgX1 receptor signaling; Q96LB2; MrgX1-HEK293, Fluo-4 calcium flux, FDSS; active compounds read high; B-score at 10 µM; actives 0.63% (n = 310,000); AID 588675;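 active means plate-corrected calcium response at least 3 library SD above typical, normal starting fluorescence, not activating the receptor alone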;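 further: compound read alongside a low EC10 to EC30 dose of BAM8-22 agonist; peak minus trough fluorescence over baseline measured at the second addition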
RGS4 inh – inhibitors of human RGS4; HEK293 M3R/RGS4 inducible, Fluo-4 calcium flux; active compounds read high; triggered by carbachol at its EC20; P49798; B-score at 10 µM; actives 0.45% (n = 310,000);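 active means B-score, a plate-corrected calcium signal, over three deviations above library mean, with baseline fluorescence within five deviations of library mean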;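 further: RGS4 expression induced by doxycycline in cells with stable M3 receptor; B-score is computed from the integrated fluorescence ratio over baseline after carbachol; higher B-score means a larger calcium signal and so more RGS4 inhibition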
Target sequence (P49798 whole entry, looked up): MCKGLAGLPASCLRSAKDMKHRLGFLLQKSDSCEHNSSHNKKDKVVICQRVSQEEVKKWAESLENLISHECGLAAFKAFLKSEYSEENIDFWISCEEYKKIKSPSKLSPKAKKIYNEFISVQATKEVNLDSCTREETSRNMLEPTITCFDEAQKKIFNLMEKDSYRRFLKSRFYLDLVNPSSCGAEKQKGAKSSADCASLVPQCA
MrgX1 ant reconf – confirmation of human MrgX1 receptor antagonists; shares compounds with MrgX1 antag; MrgX1-HEK293, BAM8-22 calcium flux, Fluo-4; active compounds read low; remaining BAM8-22 calcium response % of control (active compounds read low), % at 10 µM; actives 19% (n = 2,300);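 active means remaining agonist calcium response no higher than 100% minus 3 SD of agonist-only control wells, with starting fluorescence near control levels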;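 further: agonist BAM8-22 given at a near maximal EC90 to ECmax level; peak minus minimum fluorescence divided by baseline after agonist addition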
HEK293 Ca flux – counter-screen for MrgX1 antagonists: effect in parental HEK293 cells; shares compounds with MrgX1 antag; Fluo-4 calcium fluorescence, FDSS; fluorescence ratio F(max-min)/F0 at 10 µM; actives 2% (n = 4,000); AID 624111;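 active means duplicate-averaged calcium fluorescence ratio at least three times the standard deviation of buffer wells, a nonspecific response in parental cells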
HEK293 Ca counter – activity in parental HEK293 cells without MrgX1. shares compounds with MrgX1 antag. parental HEK293 calcium flux, Fluo-4 fluorescence ratio; active compounds read high. fluorescence ratio F(max-min)/F0 at 10 µM. actives 0.4% (n = 4,000). AID 624114;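 active means calcium fluorescence ratio, averaged over duplicates, at least 3 SD of the buffer-well ratio, meaning a nonspecific response in receptor-free cells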;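 further: untransfected parental HEK293 lacking MrgX1 used as counterscreen for MrgX1 allosteric activators; fluorescence change taken during the second addition on a kinetic imager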
HEK293 Ca cntr2 – MrgX1 activator counter-screen hit in parental HEK293 cells | shares compounds with MrgX1 antag | actives 8.7% (n = 4,000) | AID 624115 | Fluo-4 calcium fluorescence (FDSS); active compounds read high | fluorescence ratio F(max-min)/F0 at 10 µM;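 active means calcium fluorescence ratio at least three times the spread of buffer wells, meaning a non-specific response in parental cells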
Hits are given with their value. The list is not random: actives were taken first. Their share in the collection is about 3.5%.

How did CCOC(=O)c1nn(-c2cc(C(=O)OC)cc(C(=O)OC)c2)cc1O do in these assays?
MrgX1 ag: inactive; RGS4 pot: inactive; MrgX1 antag: inactive; MrgX1 allo act: inactive; RGS4 inh: inactive

How did CS(=O)(=O)Nc1ccccc1C(=O)Nc1ccccc1Cl do in these assays?
MrgX1 ag: inactive; RGS4 pot: inactive; MrgX1 antag: inactive; MrgX1 allo act: inactive; RGS4 inh: inactive

What do the screens show for `CCOC(=O)N1CCN(C(=O)C2CCC(=O)N(CCCN3CCCC3=O)C2)CC1` (stereo not given)?
MrgX1 ag: inactive; RGS4 pot: inactive; MrgX1 antag: inactive; MrgX1 allo act: inactive; RGS4 inh: inactive

Results for CC1Cc2cc(-c3csc(NC(=O)Cc4cccs4)n3)ccc2N1S(C)(=O)=O (stereo not given) ?
MrgX1 ag: inactive; RGS4 pot: inactive; MrgX1 antag: -4.8; MrgX1 allo act: inactive; RGS4 inh: inactive; MrgX1 ant reconf: 50%; HEK293 Ca flux: inactive; HEK293 Ca counter: inactive; HEK293 Ca cntr2: inactive

How did CCOC(=O)CCC(=O)O[C@H]1[C@H](O[C@@H]2[C@@H](C)[C@H](O[C@H]3C[C@@](C)(OC)[C@@H](O)[C@H](C)O3)[C@@H](C)C(=O)O[C@H](CC)[C@@](C)(O)[C@H](O)[C@@H](C)C(=O)[C@H](C)C[C@@]2(C)O)O[C@H](C)C[C@@H]1N(C)C do in these assays?
MrgX1 ag: inactive; RGS4 pot: inactive; MrgX1 antag: -11; MrgX1 allo act: inactive; RGS4 inh: inactive; MrgX1 ant reconf: inactive; HEK293 Ca flux: inactive; HEK293 Ca counter: inactive; HEK293 Ca cntr2: inactive

How did CCCCc1ccc(NC(=O)CSc2nc3ncccc3[nH]2)cc1 do in these assays?
MrgX1 ag: inactive; RGS4 pot: inactive; MrgX1 antag: -5.7; MrgX1 allo act: inactive; RGS4 inh: inactive; MrgX1 ant reconf: inactive; HEK293 Ca flux: inactive; HEK293 Ca counter: inactive; HEK293 Ca cntr2: inactive

Results for Cc1cc(C(=O)NC2Cc3ccccc3C2)c(C)o1 ?
MrgX1 ag: inactive; RGS4 pot: inactive; MrgX1 antag: inactive; MrgX1 allo act: inactive; RGS4 inh: inactive

How did O=C(OCc1nnc(-c2ccccc2)o1)C1CC(=O)N(Cc2ccco2)C1 (stereo not given) do in these assays?
MrgX1 ag: inactive; RGS4 pot: inactive; MrgX1 antag: -5; MrgX1 allo act: inactive; RGS4 inh: inactive; MrgX1 ant reconf: inactive; HEK293 Ca flux: inactive; HEK293 Ca counter: inactive; HEK293 Ca cntr2: inactive

What do the screens show for `CC(C)Oc1ccc(C(=O)N2CCCc3ccccc32)cc1`?
MrgX1 ag: inactive; RGS4 pot: inactive; MrgX1 antag: -6.3; MrgX1 allo act: inactive; RGS4 inh: inactive; MrgX1 ant reconf: inactive; HEK293 Ca flux: inactive; HEK293 Ca counter: inactive; HEK293 Ca cntr2: inactive

How did Cc1cc2ccccc2n1CCNC(=O)C1CC1 do in these assays?
MrgX1 ag: inactive; RGS4 pot: inactive; MrgX1 antag: -5.99; MrgX1 allo act: inactive; RGS4 inh: inactive; MrgX1 ant reconf: inactive; HEK293 Ca flux: inactive; HEK293 Ca counter: inactive; HEK293 Ca cntr2: inactive

Results for COC(=O)c1cccc(Nc2ncnc3sccc23)c1 ?
MrgX1 ag: inactive; RGS4 pot: inactive; MrgX1 antag: -4.5; MrgX1 allo act: inactive; RGS4 inh: inactive; MrgX1 ant reconf: inactive; HEK293 Ca flux: inactive; HEK293 Ca counter: inactive; HEK293 Ca cntr2: inactive

What do the screens show for `Cc1ccc(N(Cc2cc3ccc(C)cc3[nH]c2=O)C(=O)c2cccs2)cc1`?
MrgX1 ag: inactive; RGS4 pot: inactive; MrgX1 antag: inactive; MrgX1 allo act: inactive; RGS4 inh: inactive

How did CC(OC(=O)Cc1c(F)cccc1Cl)C(=O)NCCC1=CCCCC1 (stereo not given) do in these assays?
MrgX1 ag: inactive; RGS4 pot: inactive; MrgX1 antag: inactive; MrgX1 allo act: inactive; RGS4 inh: inactive

How did CCCCCCCCCCOC(=O)Cn1c(COc2ccccc2OC)[n+](C)c2ccccc21 do in these assays?
MrgX1 ag: inactive; RGS4 pot: -8.41; MrgX1 antag: -11; MrgX1 allo act: inactive; RGS4 inh: inactive; MrgX1 ant reconf: 59.5%; HEK293 Ca flux: inactive; HEK293 Ca counter: inactive; HEK293 Ca cntr2: inactive
